# Activity calls are given as the source filed them. The calls are words filed in the database; no cut-off is given here.
# What was measured:
# Mus musculus [1] = species: Mus musculus; assay: Anticonvulsant activity against audiogenic tonus seizures in DBA/2 mouse after 30 mins; format: functional; conditions: DBA/2, 0.5 h
# Summary of the method: (§1)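 DBA/2 mice aged 22 to 25 days, of either sex, in groups of 10. Dosed ip (0.1 mL/10 g) as a fresh solution in 50% DMSO/50% saline, or given vehicle. After 30 min, 60 s habituation under a dome, then 12–16 kHz, 109 dB sound for 60 s or until tonic extension. Seizure phase incidence and latency were scored. ED50 (≥32 animals, 95% confidence limits) by Litchfield–Wilcoxon.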
# Mus musculus [2] = species: Mus musculus; assay: Anticonvulsant activity against audiogenic clonus seizures in DBA/2 mouse after 30 mins; format: functional; conditions: DBA/2, 0.5 h; summary of the method: as §1
# [3] = (§2) Reduction in AMPA-mediated current in CA1 pyramidal neurons of Wistar rat at 50 uM after 5 mins by patch clamp technique; format: functional, Pyramidal neuron; design: scale not given: the % may be the effect or the level left
# Summary of the method: (§3)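 Whole-cell patch clamp of single CA1 pyramidal neurons; pipette 1.5–3 MΩ, K-gluconate-based intracellular solution. (S)-AMPA 5 μM pulsed for 5 s by fast solution changer; test agent bath-perfused 5 min. Peak amplitude minus baseline and current duration from ≥3 consecutive responses per neuron, control vs drug; unpaired t test per neuron, Wilcoxon matched pairs across neurons.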
# Pyramidal neuron = assay: as §2; format: functional; summary of the method: as §3
Compound,ED50 (Mus musculus [1]) [µmol/kg],ED50 (Mus musculus [2]) [µmol/kg],Activity [3] [%],Activity (Pyramidal neuron)
CCN(CC)C(=O)C(=O)N1CCc2cc(OC)c(OC)cc2C1c1ccccc1 (stereo unspecified),53.3,65.1,–,–
CCN(CC)C(=O)C(=O)N1CCc2cc(OC)c(OC)cc2C1c1ccc(Cl)cc1 (stereo unspecified),67.7,75.9,–,–
COc1cc2c(cc1OC)C(c1ccc(Br)cc1)N(C(=O)CN1CCCCC1)CC2 (stereo unspecified),8.17,12.7,–,–
COc1cc2c(cc1OC)C(c1ccccc1)N(C(=O)C(=O)N1CCCCC1)CC2 (stereo unspecified),55.3,98.1,–,–
COc1cc2c(cc1OC)C(c1ccc(Cl)cc1)N(C(=O)C(=O)N1CCCC1)CC2 (stereo unspecified),37.2,58.1,–,–
COc1cc2c(cc1OC)C(c1ccc(F)cc1)N(C(=O)C(=O)N1CCOCC1)CC2 (stereo unspecified),90.2,> 100,–,–
COc1cc2c(cc1OC)C(c1ccccc1)N(C(=O)C(=O)N1CCCC1)CC2 (stereo unspecified),54.6,> 100,–,–
CCN(CC)C(=O)C(=O)N1CCc2cc(OC)c(OC)cc2C1c1ccc(F)cc1 (stereo unspecified),> 100,> 100,–,–
CCN(CC)C(=O)C(=O)N1CCc2cc(OC)c(OC)cc2C1c1ccc(Br)cc1 (stereo unspecified),> 100,> 100,–,–
COc1cc2c(cc1OC)C(c1ccc(Br)cc1)N(C(=O)C(=O)N1CCCCC1)CC2 (stereo unspecified),41.6,60.5,–,–
COc1cc2c(cc1OC)C(c1ccc(Cl)cc1)N(C(=O)C(=O)N1CCOCC1)CC2 (stereo unspecified),46.9,91,–,–
COc1cc2c(cc1OC)C(c1ccc(Br)cc1)N(C(=O)C(=O)N1CCCC1)CC2 (stereo unspecified),45.4,89.2,–,–
COc1cc2c(cc1OC)C(c1ccccc1)N(C(=O)C(=O)N1CCOCC1)CC2 (stereo unspecified),72.1,> 100,–,–
COc1cc2c(cc1OC)C(c1ccc(F)cc1)N(C(=O)C(=O)N1CCCCC1)CC2 (stereo unspecified),38.7,44.6,60,–
COc1cc2c(cc1OC)C(c1ccc(Cl)cc1)N(C(=O)C(=O)N1CCCCC1)CC2 (stereo unspecified),65.3,88.4,–,–
CC1=NN=C(c2ccc(N)cc2)c2cc3c(cc2C1)OCO3,–,–,–,Active
COc1cc2c(cc1OC)C(c1ccc(F)cc1)N(C(=O)C(=O)N1CCCC1)CC2 (stereo unspecified),73,> 100,–,–
COc1cc2c(cc1OC)C(c1ccc(Br)cc1)N(C(=O)C(=O)N1CCOCC1)CC2 (stereo unspecified),> 100,> 100,–,–

# — ChEMBL document CHEMBL1144026, “Synthesis and anticonvulsant evaluation of N-substituted isoquinoline AMPA receptor antagonists” (2008)
